Reference: ChEMBL document CHEMBL3600378 (J Med Chem, 2015)

Columns and labels:
[1] = target: Beta-3 adrenergic receptor (Homo sapiens, UniProt P13945); experiment: Intrinsic activity at human beta3-adrenergic receptor expressed in CHO cells assessed as increase of cAMP level after 30 mins relative to isoproterenol; assay type: functional, cell-based
Method in brief: (§1)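 Stably transfected CHO cells expressing human β1, β2 or β3 or marmoset β3 receptor were grown in Ham's F-12 with 10% FBS and geneticin, seeded at 2×10⁴ cells/well and grown about 20 h. Cells spent 15 min serum-free, then 30 min with compound in medium containing HEPES and isobutylmethylxanthine. Lysate cAMP was measured by kit. […] EC50 is the half-maximal concentration for each compound.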

[2] = target: T1, Beta-1 adrenergic receptor (Homo sapiens, UniProt P08588); experiment: Agonist activity at human beta1-adrenergic receptor expressed in CHO cells assessed as increase of cAMP level after 30 mins; assay type: functional, cell-based; method in brief: as §1
Target sequence in this assay (P08588 whole entry): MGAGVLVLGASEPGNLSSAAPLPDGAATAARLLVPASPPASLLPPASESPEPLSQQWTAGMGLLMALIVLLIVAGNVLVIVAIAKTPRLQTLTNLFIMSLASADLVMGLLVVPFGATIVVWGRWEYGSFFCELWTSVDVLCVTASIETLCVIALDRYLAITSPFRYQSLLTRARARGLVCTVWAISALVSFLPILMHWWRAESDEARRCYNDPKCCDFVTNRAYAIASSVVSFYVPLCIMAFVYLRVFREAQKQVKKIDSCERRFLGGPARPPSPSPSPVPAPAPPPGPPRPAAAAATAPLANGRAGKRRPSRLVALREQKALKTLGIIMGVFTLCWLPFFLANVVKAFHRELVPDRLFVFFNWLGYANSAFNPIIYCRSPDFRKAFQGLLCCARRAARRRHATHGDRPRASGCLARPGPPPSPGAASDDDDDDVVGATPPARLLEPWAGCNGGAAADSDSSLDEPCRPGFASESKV

[3] = target: T1, Beta-1 adrenergic receptor; experiment: Intrinsic activity at human beta1-adrenergic receptor expressed in CHO cells assessed as increase of cAMP level after 30 mins relative to isoproterenol; assay type: functional, cell-based; method in brief: as §1
Target sequence in this assay (P08588 whole entry, looked up): as the sequence (P08588 whole entry) above

[4] = target: Beta-2 adrenergic receptor (Homo sapiens, UniProt P07550); experiment: Agonist activity at human beta2-adrenergic receptor expressed in CHO cells assessed as increase of cAMP level after 30 mins; assay type: functional, cell-based; method in brief: as §1
Homo sapiens [5] = organism: Homo sapiens; experiment: Selectivity ratio of EC50 for human beta2-adrenergic receptor to EC50 for human beta3-adrenergic receptor
[6] = target: T2, Alpha-1A adrenergic receptor (Homo sapiens, UniProt P35348); experiment: Agonist activity at human alpha1A-adrenergic receptor expressed in HEK293 cells assessed as calcium flux by fluorescence assay; assay type: functional, cell-based
T2 sequence (P35348 whole entry): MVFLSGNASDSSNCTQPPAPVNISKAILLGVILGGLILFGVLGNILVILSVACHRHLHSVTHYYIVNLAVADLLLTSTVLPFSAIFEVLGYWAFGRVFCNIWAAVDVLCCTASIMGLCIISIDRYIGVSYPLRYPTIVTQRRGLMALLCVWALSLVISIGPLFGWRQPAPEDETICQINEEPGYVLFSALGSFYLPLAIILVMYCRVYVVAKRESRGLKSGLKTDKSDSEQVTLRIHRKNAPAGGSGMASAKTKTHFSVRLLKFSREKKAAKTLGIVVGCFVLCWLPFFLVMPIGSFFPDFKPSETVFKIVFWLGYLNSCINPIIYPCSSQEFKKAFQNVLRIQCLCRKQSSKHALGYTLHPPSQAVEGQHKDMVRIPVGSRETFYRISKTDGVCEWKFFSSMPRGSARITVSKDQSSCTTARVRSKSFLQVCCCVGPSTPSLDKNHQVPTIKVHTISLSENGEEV

Homo sapiens [7] = organism: Homo sapiens; experiment: Selectivity ratio of EC50 for human alpha1A-adrenergic receptor to EC50 for human beta3-adrenergic receptor
[8] = target: T3, Alpha-1B adrenergic receptor (Homo sapiens, UniProt P35368); experiment: Agonist activity at human alpha1B-adrenergic receptor
T3 sequence (P35368 whole entry): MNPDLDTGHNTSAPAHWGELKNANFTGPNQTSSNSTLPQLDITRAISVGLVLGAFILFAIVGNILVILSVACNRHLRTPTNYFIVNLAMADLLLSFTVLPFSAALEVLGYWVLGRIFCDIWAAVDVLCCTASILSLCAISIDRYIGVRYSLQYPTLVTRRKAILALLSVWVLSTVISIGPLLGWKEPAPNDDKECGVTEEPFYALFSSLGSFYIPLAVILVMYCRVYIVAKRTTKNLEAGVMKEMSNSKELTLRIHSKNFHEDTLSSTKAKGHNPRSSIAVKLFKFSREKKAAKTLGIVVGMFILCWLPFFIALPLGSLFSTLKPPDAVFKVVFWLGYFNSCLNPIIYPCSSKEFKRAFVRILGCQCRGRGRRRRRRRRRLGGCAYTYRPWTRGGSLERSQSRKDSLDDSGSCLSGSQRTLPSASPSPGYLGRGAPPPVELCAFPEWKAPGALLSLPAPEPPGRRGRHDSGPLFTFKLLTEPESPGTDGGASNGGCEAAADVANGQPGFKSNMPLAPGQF

[9] = target: T4, Alpha-2C adrenergic receptor (Homo sapiens, UniProt P18825); experiment: Agonist activity at human alpha2C-adrenergic receptor
T4 sequence (P18825 whole entry): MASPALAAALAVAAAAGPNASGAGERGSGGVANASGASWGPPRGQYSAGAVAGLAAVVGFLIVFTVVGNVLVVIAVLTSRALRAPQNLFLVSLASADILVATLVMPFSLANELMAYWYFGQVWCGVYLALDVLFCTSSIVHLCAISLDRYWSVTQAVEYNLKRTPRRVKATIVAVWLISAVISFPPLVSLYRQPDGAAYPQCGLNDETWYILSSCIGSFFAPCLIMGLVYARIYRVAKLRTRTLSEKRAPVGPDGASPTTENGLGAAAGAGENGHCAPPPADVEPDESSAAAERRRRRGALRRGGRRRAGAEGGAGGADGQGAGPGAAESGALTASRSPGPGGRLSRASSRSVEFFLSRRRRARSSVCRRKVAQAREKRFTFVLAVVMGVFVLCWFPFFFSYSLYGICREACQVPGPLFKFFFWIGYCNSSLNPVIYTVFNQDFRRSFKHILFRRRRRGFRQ

Rattus norvegicus [10] = experiment: Cardiotoxicity in anesthetized Sprague-Dawley rat assessed as decrease in heart rate at 3 mg/kg, iv measured for 30 mins relative to control; assay type: toxicity, organism-based; parameters: scale not given: the % may be the effect or the level left; details: in vivo, 0.5 h
Method in brief: (§2)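 Male Sprague-Dawley rats (200-300 g) were anesthetized with sodium pentobarbital (50 mg/kg i.p. plus 25 mg/kg s.c.). The compound was injected via the cannulated left femoral vein once BP and HR were stable, and HR and MBP were recorded for 30 min. Results are the maximum % increase or decrease from baseline, as mean ± SEM. Where given, silodosin (0.01 mg/kg iv) preceded the compound.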

Rattus norvegicus [11] = experiment: Cardiotoxicity in anesthetized Sprague-Dawley rat assessed as decrease in mean blood pressure at 3 mg/kg, iv measured for 30 mins relative to control; assay type: toxicity, organism-based; parameters: scale not given: the % may be the effect or the level left; details: in vivo, 0.5 h; method in brief: as §2

Sequence of Beta-3 adrenergic receptor (P13945 whole entry, looked up): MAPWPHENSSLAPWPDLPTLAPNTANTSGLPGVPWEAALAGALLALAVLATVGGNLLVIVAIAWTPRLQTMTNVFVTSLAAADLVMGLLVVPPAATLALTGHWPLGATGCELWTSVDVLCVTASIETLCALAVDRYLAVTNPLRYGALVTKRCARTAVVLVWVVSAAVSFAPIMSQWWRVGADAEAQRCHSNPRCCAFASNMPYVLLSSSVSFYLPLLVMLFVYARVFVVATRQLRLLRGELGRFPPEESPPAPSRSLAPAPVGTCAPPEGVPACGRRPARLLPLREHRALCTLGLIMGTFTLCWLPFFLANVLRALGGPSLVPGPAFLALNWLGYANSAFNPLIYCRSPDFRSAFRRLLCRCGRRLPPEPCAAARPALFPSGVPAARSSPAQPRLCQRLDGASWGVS
Sequence of Beta-2 adrenergic receptor (P07550 whole entry): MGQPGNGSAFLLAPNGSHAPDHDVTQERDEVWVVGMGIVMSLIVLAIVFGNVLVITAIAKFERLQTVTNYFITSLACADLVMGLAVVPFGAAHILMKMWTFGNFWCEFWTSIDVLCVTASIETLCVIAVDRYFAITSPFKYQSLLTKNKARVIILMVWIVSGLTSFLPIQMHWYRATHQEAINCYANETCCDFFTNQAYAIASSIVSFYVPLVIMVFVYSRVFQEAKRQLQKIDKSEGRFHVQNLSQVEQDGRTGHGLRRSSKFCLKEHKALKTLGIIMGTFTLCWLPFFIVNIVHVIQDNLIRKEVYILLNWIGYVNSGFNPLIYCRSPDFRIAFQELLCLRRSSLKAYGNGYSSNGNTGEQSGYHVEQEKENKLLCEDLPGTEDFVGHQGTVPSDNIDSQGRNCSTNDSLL

Intrinsic activity [1]: 82%
EC50 [2]: > 10 µM
Intrinsic activity [3]: 6%
EC50 [4]: > 10 µM
Ratio EC50 (Homo sapiens [5]): > 476
EC50 [6]: 0.219 µM
Ratio EC50 (Homo sapiens [7]): 10
EC50 [8]: > 10 µM
EC50 [9]: > 10 µM
Compound: Cc1n[nH]c2cc(OCCNC[C@H](O)c3cccc(NS(C)(=O)=O)c3)ccc12
Activity (Rattus norvegicus [10]): 8.8%
Activity (Rattus norvegicus [11]): 8.5%
